Source: ChEMBL document CHEMBL1153232, “Synthesis and screening of a CaaL peptide library versus FTase reveals a surprising number of substrates” (Bioorg Med Chem Lett, 2010)
Active and inactive are the calls of the source. No cut-off for these calls is given here. Peptide text beside a SMILES is read from it. * marks the point of attachment. Dansyl = CN(C)c1cccc2c(S(=O)(=O)*)cccc12

What was measured:
[1] = target: Protein farnesyltransferase subunit beta (Homo sapiens) (UniProt P49356); assay: Ratio of kcat to km for FTase in presence of farnesyl diphosphate
Outline: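 Steady-state kinetics at saturating FPP (10 μM), 0.2-10 μM dansyl peptide, 20-100 nM FTase (at least 5-fold below peptide). Buffer: 50 mM HEPPSO pH 7.8, 5 mM TCEP, 5 mM MgCl2, 25 °C. Peptide preincubated 20 min in buffer, then FTase and FPP added. Fluorescence (ex 340, em 520 nm) followed over time and converted to kcat/KM.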

[2] = target: Protein farnesyltransferase subunit beta (Homo sapiens) (UniProt P49356); assay: Activity at FTase assessed as formation of farnesylated peptide after 60 mins by HPLC
Outline: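 Peptide (3 μM) with 9 μM FPP and recombinant mammalian FTase (0.05 μM), incubated 60 min. HPLC scored conversion to farnesylated peptide: complete; nearly complete; 25% to 50%; less than 25%; no product.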

[3] = target: Protein farnesyltransferase subunit beta (Homo sapiens) (UniProt P49356); assay: Substrate activity for FTase assessed as increase in fluorescence by spectrofluorimetry in presence of farnesyl diphosphate relative to DnGCVLS; design: concentration or dose not given beside the values

Chain of Protein farnesyltransferase subunit beta (Homo sapiens) (P49356 whole entry): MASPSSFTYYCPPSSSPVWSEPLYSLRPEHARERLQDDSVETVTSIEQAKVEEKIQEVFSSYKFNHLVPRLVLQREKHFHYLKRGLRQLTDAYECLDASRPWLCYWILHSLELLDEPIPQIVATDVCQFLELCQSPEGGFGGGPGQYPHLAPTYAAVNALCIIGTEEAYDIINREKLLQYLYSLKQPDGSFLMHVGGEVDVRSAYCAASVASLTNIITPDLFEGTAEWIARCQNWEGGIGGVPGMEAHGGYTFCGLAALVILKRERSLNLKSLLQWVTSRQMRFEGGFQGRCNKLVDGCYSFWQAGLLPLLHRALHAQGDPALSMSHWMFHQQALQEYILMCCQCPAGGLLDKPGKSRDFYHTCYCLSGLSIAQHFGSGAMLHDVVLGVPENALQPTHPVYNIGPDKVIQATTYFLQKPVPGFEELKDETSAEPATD

| Ratio [1] [mM⁻¹ s⁻¹] | Activity [2] | Activity [3] [%] | Compound |
| --- | --- | --- | --- |
| 33 | Active | 45 | CC[C@H](C)[C@H](NC(=O)[C@@H](NC(=O)[C@H](CS)NC(=O)CNS(=O)(=O)c1cccc2c(N(C)C)cccc12)[C@@H](C)O)C(=O)N[C@@H](CC(C)C)C(=O)O (Dansyl-GCTIL-OH) |
| 43 | Active | 101 | CC[C@H](C)[C@H](NC(=O)[C@H](CS)NC(=O)CNS(=O)(=O)c1cccc2c(N(C)C)cccc12)C(=O)N[C@H](C(=O)N[C@@H](CC(C)C)C(=O)O)[C@@H](C)CC (Dansyl-GCIIL-OH) |
